Data as given in ChEMBL document CHEMBL4346653, “A2B Adenosine Receptor Antagonists with Picomolar Potency” (J Med Chem, 2019).

Tests used:
Homo sapiens = species: Homo sapiens; experiment: Selectivity index, ratio of Ki for displacement of [3H]MSX-2 from recombinant human A2A adenosine receptor expressed in CHO cell membranes to Ki for displacement of [3H]PSB-603 from recombinant human A2B adenosine receptor expressed in CHO cell membranes
Adenosine receptor A2b = molecular target: T1, Adenosine receptor A2b (Homo sapiens, UniProt P29275); experiment: Displacement of [3H]PSB-603 from recombinant human A2B adenosine receptor expressed in CHO cell membranes measured after 75 mins in presence of adenosine deaminase by liquid scintillation counting method
T1 sequence (P29275 whole entry): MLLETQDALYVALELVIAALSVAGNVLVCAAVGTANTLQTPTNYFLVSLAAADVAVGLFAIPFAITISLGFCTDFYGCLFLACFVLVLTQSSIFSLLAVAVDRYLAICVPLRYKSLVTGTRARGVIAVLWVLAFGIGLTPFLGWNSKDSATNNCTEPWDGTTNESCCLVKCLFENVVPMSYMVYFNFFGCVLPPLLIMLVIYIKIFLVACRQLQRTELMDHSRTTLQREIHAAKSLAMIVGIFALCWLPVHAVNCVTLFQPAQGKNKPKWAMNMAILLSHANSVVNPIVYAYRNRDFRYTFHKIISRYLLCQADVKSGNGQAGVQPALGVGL
How it was run: (§1)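 Competition binding on membranes of cells recombinantly expressing the human receptor (CHO or HEK cells), with tritiated radioligand per subtype: [3H]PSB-603 for A2B, [3H]MSX-2 for A2A, [3H]CCPA for A1, [3H]PSB-11 for A3. Ki ± SEM from n = 3, some from extrapolated curves. Weak binders are reported as % inhibition of radioligand binding at 1 μM.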

Adenosine receptor A3 = molecular target: T2, Adenosine receptor A3 (Homo sapiens, UniProt P0DMS8); experiment: Displacement of [3H]PSB-11 from recombinant human A3 adenosine receptor expressed in CHO cell membranes measured after 45 mins in presence of adenosine deaminase by liquid scintillation counting method; how it was run: as §1
T2 sequence (P0DMS8 whole entry): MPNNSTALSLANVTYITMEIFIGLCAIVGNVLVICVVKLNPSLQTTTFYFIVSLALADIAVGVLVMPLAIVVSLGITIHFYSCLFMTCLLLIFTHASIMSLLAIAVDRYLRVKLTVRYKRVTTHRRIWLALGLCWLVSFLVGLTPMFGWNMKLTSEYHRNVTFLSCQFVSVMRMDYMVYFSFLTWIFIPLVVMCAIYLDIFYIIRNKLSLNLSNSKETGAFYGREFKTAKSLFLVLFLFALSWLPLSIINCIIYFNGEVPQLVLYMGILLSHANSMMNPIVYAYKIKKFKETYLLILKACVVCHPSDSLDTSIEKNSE

Adenosine receptor A2a = Adenosine receptor A2a (Homo sapiens, UniProt P29274); experiment: Displacement of [3H]MSX-2 from recombinant human A2A adenosine receptor expressed in CHO cell membranes measured after 30 mins in presence of adenosine deaminase by liquid scintillation counting method; how it was run: as §1
Adenosine receptor A1 = molecular target: T3, Adenosine receptor A1 (Homo sapiens, UniProt P30542); experiment: Displacement of [3H]CCPA from recombinant human A1 adenosine receptor expressed in CHO cell membranes measured after 90 mins in presence of adenosine deaminase by liquid scintillation counting method; how it was run: as §1
T3 sequence (P30542 whole entry): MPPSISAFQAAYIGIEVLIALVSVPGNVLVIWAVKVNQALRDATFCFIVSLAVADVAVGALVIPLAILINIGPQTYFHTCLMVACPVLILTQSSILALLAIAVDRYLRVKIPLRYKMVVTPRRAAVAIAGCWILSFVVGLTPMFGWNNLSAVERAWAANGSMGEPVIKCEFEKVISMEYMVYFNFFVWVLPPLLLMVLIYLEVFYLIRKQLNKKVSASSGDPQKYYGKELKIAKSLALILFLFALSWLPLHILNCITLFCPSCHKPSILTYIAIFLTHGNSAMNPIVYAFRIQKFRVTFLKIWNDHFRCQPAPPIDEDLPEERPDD

[1] = molecular target: T4, Adenosine receptor A3 (Homo sapiens) (UniProt P0DMS8); experiment: Displacement of [3H]PSB-11 from recombinant human A3 adenosine receptor expressed in CHO cell membranes at 1 uM measured after 45 mins in presence of adenosine deaminase by liquid scintillation counting method relative to control
T4 sequence (whole entry): T2 sequence (P0DMS8 whole entry)
How it was run: (§2)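 Single-point competition binding at human AR subtype membranes, each against its own tritiated radioligand. The test compound is given at 1 μM, and the result is reported as percent inhibition of radioligand binding. The radioligand-specific footnotes give n = 3.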

[2] = molecular target: T5, Adenosine receptor A1 (Homo sapiens) (UniProt P30542); experiment: Displacement of [3H]CCPA from recombinant human A1 adenosine receptor expressed in CHO cell membranes at 1 uM measured after 90 mins in presence of adenosine deaminase by liquid scintillation counting method relative to control; how it was run: as §2
T5 sequence (whole entry): T3 sequence (P30542 whole entry)

Adenosine receptor A2a, sequence (P29274 whole entry): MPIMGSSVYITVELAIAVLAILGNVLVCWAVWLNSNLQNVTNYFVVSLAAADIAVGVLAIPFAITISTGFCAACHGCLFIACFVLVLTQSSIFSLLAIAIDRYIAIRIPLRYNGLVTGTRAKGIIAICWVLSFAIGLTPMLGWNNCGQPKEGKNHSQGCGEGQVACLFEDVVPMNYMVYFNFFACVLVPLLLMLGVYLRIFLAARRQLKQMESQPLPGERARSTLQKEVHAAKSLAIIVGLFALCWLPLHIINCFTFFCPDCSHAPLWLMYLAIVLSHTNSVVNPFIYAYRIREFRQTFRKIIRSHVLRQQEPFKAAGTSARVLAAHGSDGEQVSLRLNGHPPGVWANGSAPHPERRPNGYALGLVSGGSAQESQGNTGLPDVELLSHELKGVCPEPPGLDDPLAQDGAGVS

Ki (Adenosine receptor A2b) [nM] | Ki (Adenosine receptor A3) [nM] | Ki (Adenosine receptor A2a) [nM] | Ki (Adenosine receptor A1) [nM] | inhibition [1] [%] | inhibition [2] [%] | Compound | Ratio Ki (Homo sapiens)
1.28 | > 1000 | 131 | 205 | 27 |  | CCCn1c(=O)[nH]c2nc(-c3ccc(S(=O)(=O)N4CCN(Cc5cccc(OC)c5)CC4)cc3)[nH]c2c1=O | 100
6.08 | > 1000 | 168 | > 1000 | 23 | 24 | CCCn1c(=O)[nH]c2nc(-c3ccc(S(=O)(=O)N4CCN(c5ccc(OCCO)cc5)CC4)cc3)[nH]c2c1=O | 30
0.403 | > 1000 | 204 | > 1000 | 32 | 25 | CCCn1c(=O)[nH]c2nc(-c3ccc(S(=O)(=O)N4CCN(c5ccccc5Cl)CC4)cc3)[nH]c2c1=O | 510
0.421 | > 1000 | 40.7 | 113 | 31 |  | CCCn1c(=O)[nH]c2nc(-c3ccc(S(=O)(=O)N4CCN(c5ccc(Cl)c(O)c5)CC4)cc3)[nH]c2c1=O | 100
0.215 | > 1000 | 35.3 | 535 | 46 |  | CCCn1c(=O)[nH]c2nc(-c3ccc(S(=O)(=O)N4CCN(c5ccc(Cl)c(OC)c5)CC4)cc3)[nH]c2c1=O | 160
0.137 | > 1000 | 89.5 | > 1000 | 20 | 28 | CCCn1c(=O)[nH]c2nc(-c3ccc(S(=O)(=O)N4CCN(c5ccccc5Br)CC4)cc3)[nH]c2c1=O | 650
0.643 | > 1000 | 122 | 364 | 27 |  | CCCn1c(=O)[nH]c2nc(-c3ccc(S(=O)(=O)N4CCN(c5ccccc5)CC4)cc3)[nH]c2c1=O | 190
4.31 | > 1000 | 322 | > 1000 | 28 | 24 | CCCn1c(=O)c2[nH]c(-c3ccc(S(=O)(=O)N4CCN(c5ccc(Cl)cc5)CC4)cc3)nc2n(CC)c1=O | 75
0.894 | > 1000 | 245 | > 1000 | 15 | 24 | CCCn1c(=O)[nH]c2nc(-c3ccc(S(=O)(=O)N4CCN(Cc5ccc(OC)c(F)c5)CC4)cc3)[nH]c2c1=O | 270
0.629 | > 1000 | 135 | > 1000 | -5 | 25 | CCCn1c(=O)[nH]c2nc(-c3ccc(S(=O)(=O)N4CCN(Cc5ccc(F)c(OC)c5)CC4)cc3)[nH]c2c1=O | 220
0.397 | > 1000 | 189 | 795 | 17 |  | CCCn1c(=O)[nH]c2nc(-c3ccc(S(=O)(=O)N4CCN(Cc5cccc(C)c5)CC4)cc3)[nH]c2c1=O | 480
0.432 | > 1000 | 140 | 419 | 25 |  | CCCn1c(=O)[nH]c2nc(-c3ccc(S(=O)(=O)N4CCN(c5ccccc5C)CC4)cc3)[nH]c2c1=O | 320
1.02 | > 1000 | 160 | > 1000 | 12 | 31 | CCCn1c(=O)[nH]c2nc(-c3ccc(S(=O)(=O)N4CCN(Cc5cc(F)cc(OC)c5)CC4)cc3)[nH]c2c1=O | 160
0.244 | > 1000 | 208 | 492 | 32 |  | CCCn1c(=O)[nH]c2nc(-c3ccc(S(=O)(=O)N4CCN(Cc5ccc(N=[N+]=[N-])cc5)CC4)cc3)[nH]c2c1=O | 850
12.2 | > 1000 | 241 | 560 | 17 |  | CCCn1c(=O)[nH]c2nc(-c3ccc(S(=O)(=O)N4CCN(Cc5ccc(OCCO)cc5)CC4)cc3)[nH]c2c1=O | 20
7.15 | > 1000 | 293 | > 1000 | -2 | 15 | CCCn1c(=O)[nH]c2nc(-c3ccc(S(=O)(=O)N4CCN(c5ccccc5)C(C)C4)cc3)[nH]c2c1=O (stereo not drawn) | 40
3.55 | > 1000 | 93.8 | > 1000 | 41 | 37 | CCCn1c(=O)[nH]c2nc(-c3ccc(S(=O)(=O)N4CCN(c5ccc(O)c(Cl)c5)CC4)cc3)[nH]c2c1=O | > 30
18.6 | 1220 | 52.7 | 190 |  |  | CCCn1c(=O)[nH]c2nc(-c3ccc(S(=O)(=O)N(C)C)cc3)[nH]c2c1=O | 3
0.153 | > 1000 | 77.8 | > 1000 | 28 | 31 | CCCn1c(=O)[nH]c2nc(-c3ccc(S(=O)(=O)N4CCN(Cc5ccc(Br)cc5)CC4)cc3)[nH]c2c1=O | 510
48.2 | > 1000 | 140 | 334 | 7 |  | CCCn1c(=O)[nH]c2nc(-c3ccc(S(=O)(=O)N4CCN(C)CC4)cc3)[nH]c2c1=O | 3
1.69 | > 1000 | 357 | 1040 | 4 |  | CCCn1c(=O)[nH]c2nc(-c3ccc(S(=O)(=O)N(C)CCc4ccccc4)cc3)[nH]c2c1=O | 210
5.69 | > 1000 | 143 | > 1000 | 26 | 15 | CCCn1c(=O)[nH]c2nc(-c3ccc(S(=O)(=O)N4CCN(C(=O)c5ccccc5)CC4)cc3)[nH]c2c1=O | 30
7.02 | > 1000 | 314 | 1010 | 30 |  | CCCn1c(=O)[nH]c2nc(-c3ccc(S(=O)(=O)N4CCN(Cc5ccc(OCCOCCOC)cc5)CC4)cc3)[nH]c2c1=O | 50
0.616 | > 1000 | 197 | > 1000 | -1 | -3 | CCCn1c(=O)[nH]c2nc(-c3ccc(S(=O)(=O)N4CCN(c5cccc(OC)c5)CC4)cc3)[nH]c2c1=O | 320
4.3 | > 1000 | 96.7 | 356 | 21 |  | CCCn1c(=O)[nH]c2nc(-c3ccc(S(=O)(=O)N4CCN(c5ccc(O)cc5)CC4)cc3)[nH]c2c1=O | 20
0.644 | > 1000 | 108 | > 1000 | 38 | 14 | CCCn1c(=O)[nH]c2nc(-c3ccc(S(=O)(=O)N4CCN(c5ccc(F)cc5)CC4)cc3)[nH]c2c1=O | 170
